≈ marks a conversion by molar mass, not a printed value. One block for each compound: values may come before it. Calls of active or inactive are those of the source. The rule behind the calls is not given here.
Tests used:
[1] = target: T1, Transient receptor potential cation channel subfamily A member 1 (Homo sapiens, UniProt O75762); experiment: Inhibition of full length human TRPA1 at a holding potential of 15 mV measured after 1 min by PatchXpress electrophysiology assay
How it was run: (§1)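 Medium-throughput PatchXpress electrophysiology on HEK293-T-rex cells expressing TRPA1 (human line; selected compounds also run in a rat TRPA1 line).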

[2] = target: T2, Transient receptor potential cation channel subfamily A member 1 (Rattus norvegicus, UniProt Q6RI86); experiment: Inhibition of full length rat TRPA1 at a holding potential of 15 mV measured after 1 min by PatchXpress electrophysiology assay; how it was run: as §1
[3] = target: Voltage-gated potassium channel, KQT; KCNQ2(Kv7.2)/KCNQ3(Kv7.3) (Homo sapiens, UniProt O43525+O43526); experiment: Activation of KCNQ2/3 (unknown origin); format: protein-complex assay
[4] = target: T3, Potassium voltage-gated channel subfamily KQT member 1 (Homo sapiens, UniProt P51787); experiment: Inhibition of KCNQ1 (unknown origin)
T3 sequence (P51787 whole entry): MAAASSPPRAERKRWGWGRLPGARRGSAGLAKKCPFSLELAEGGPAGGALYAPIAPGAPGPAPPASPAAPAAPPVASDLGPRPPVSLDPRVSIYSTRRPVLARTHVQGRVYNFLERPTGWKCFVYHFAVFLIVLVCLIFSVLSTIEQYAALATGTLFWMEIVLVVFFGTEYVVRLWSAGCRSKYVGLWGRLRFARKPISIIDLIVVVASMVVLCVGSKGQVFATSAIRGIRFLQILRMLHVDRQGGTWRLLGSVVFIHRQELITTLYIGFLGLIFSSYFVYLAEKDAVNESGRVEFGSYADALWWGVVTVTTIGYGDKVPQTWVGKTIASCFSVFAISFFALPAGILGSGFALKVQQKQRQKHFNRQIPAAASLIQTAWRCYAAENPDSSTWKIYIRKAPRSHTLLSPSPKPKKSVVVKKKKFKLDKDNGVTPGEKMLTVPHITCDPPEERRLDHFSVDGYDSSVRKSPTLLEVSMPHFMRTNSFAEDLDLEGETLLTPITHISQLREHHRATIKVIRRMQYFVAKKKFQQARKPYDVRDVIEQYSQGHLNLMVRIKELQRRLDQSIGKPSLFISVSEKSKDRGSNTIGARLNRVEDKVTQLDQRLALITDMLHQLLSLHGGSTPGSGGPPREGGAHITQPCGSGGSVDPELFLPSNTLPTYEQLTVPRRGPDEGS

[5] = Intrinsic clearance in human liver microsomes; format: ADME, microsome; conditions: read-out: CLH
[6] = Intrinsic clearance in rat liver microsomes; format: ADME, microsome; conditions: read-out: CLH
MDR1 [7] = experiment: Permeability across basolateral to apical side in RRCK cells expressing MDR1; format: ADME, cell-based, Canis lupus familiaris, MDCKII-LE; conditions: dog, MDCK-MDR1; read-out: permeability
MDR1 [8] = experiment: Permeability across apical to basolateral side in RRCK cells expressing MDR1; format: ADME, cell-based, Canis lupus familiaris, MDCKII-LE; conditions: dog, MDCK-MDR1; read-out: permeability
[9] = Aqueous solubility of the compound by kinetic miniaturized shakeflask method; format: physicochemical; conditions: buffer
How it was run: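 Kinetic miniaturized shake-flask method, starting from a DMSO stock solution.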

[10] = target: T1, Transient receptor potential cation channel subfamily A member 1; experiment: Antagonist activity at human TRPA1 by calcium flux based FLIPR assay
How it was run: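 High-throughput antagonist-mode FLIPR Ca2+ imaging screen of the internal library in 384-well format; hits confirmed by single-rig electrophysiology.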

[11] = target: Sodium channel protein type 5 subunit alpha (Homo sapiens, UniProt Q14524); experiment: Inhibition of Nav1.5 (unknown origin)
[12] = target: Sodium channel protein type 9 subunit alpha (Homo sapiens, UniProt Q15858); experiment: Inhibition of Nav1.7 (unknown origin)
[13] = target: Transient receptor potential cation channel subfamily V member 1 (Homo sapiens, UniProt Q8NER1); experiment: Inhibition of TRPV1 (unknown origin)
[14] = target: T2, Transient receptor potential cation channel subfamily A member 1; experiment: Inhibition of rat TRPA1 at a holding potential of 15 mV measured after 1 min by whole-cell manual patch clamp electrophysiology assay
Rattus norvegicus [15] = experiment: Anti-inflammatory activity in po dosed Sprague-Dawley rat assessed as reduction in flinching dosed 2 hrs prior to subcutaneous administration of AITC in right hand paw measured for 30 mins; format: functional
How it was run: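 Oral dosing in rats; AITC then given subcutaneously into the right hind paw. Paw flinching is scored, and the minimum effective dose is taken as the lowest dose giving a significant reduction.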

Rattus norvegicus [16] = experiment: Suppression of cinnamaldehyde-induced flare response in Sprague-Dawley rat at 10 to 100 mg/kg administered systemically measured after 75 mins by recording blood flow for 30 mins by laser Doppler sonography method; format: functional, organism-based
How it was run: (§2)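 Rats dosed orally at 10, 30 and 100 mg/kg, with mean systemic concentrations measured. Flare is induced by cinnamaldehyde and blood flow read by laser Doppler sonography, compared against vehicle and a TRPV1 antagonist given as a mechanistic comparator.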

Blood = experiment: Drug level in Sprague-Dawley rat blood at 10 to 100 mg/kg, po; format: ADME, organism-based; conditions: in vivo, read-out: Drug uptake; how it was run: as §2
[17] = target: Voltage-gated inwardly rectifying potassium channel KCNH2 (Homo sapiens, UniProt Q12809)
MDCKII-LE = experiment: Permeability in RRCK cells expressing MDR1; conditions: dog
[18] = Inhibition of full length opossum TRPA1 at a holding potential of 15 mV measured after 1 min by PatchXpress electrophysiology assay; design: species or system Monodelphis domestica
[19] = Inhibition of full length opossum TRPA1 hS5 chimera at a holding potential of 15 mV measured after 1 min by PatchXpress electrophysiology assay; design: species or system Monodelphis domestica
[20] = target: T1, Transient receptor potential cation channel subfamily A member 1; experiment: Inhibition of full length human TRPA1 oS5 chimera at a holding potential of 15 mV measured after 1 min by PatchXpress electrophysiology assay
Rattus norvegicus [21] = experiment: Suppression of cinnamaldehyde-induced flare response in Sprague-Dawley rat at 50 mg/ml administered topically measured after 60 mins by recording blood flow for 30 mins by laser Doppler sonography method; format: functional
How it was run: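 Compound formulated in vehicle, applied topically to rat skin at 50 mg/mL and left for a set time. Then 20% v/v cinnamaldehyde in the same vehicle is applied at that site, and local blood flow is measured by laser Doppler sonography. Free plasma concentrations are also determined.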

[22] = Permeability in Sprague-Dawley rat skin; format: ADME, Zone of skin; conditions: read-out: permeability (converted)
How it was run: (§3)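 Skin flux study after topical administration. Skin permeability is given in cm/h, and compound concentrations are measured separately in the epidermal and dermal layers, expressed as μg/g.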

[23] = Drug level in Sprague-Dawley rat skin epidermal layer; format: ADME, Skin epidermis; conditions: in vivo; how it was run: as §3
[24] = Drug level in Sprague-Dawley rat skin dermal layer; format: ADME, Dermis; conditions: in vivo; how it was run: as §3
[25] = Unbound fraction in Sprague-Dawley rat plasma
[26] = target: Transient receptor potential cation channel subfamily A member 1 (Rattus norvegicus) (UniProt Q6RI86); conditions: 1 uM
Chain of Transient receptor potential cation channel subfamily A member 1 (Rattus norvegicus) (Q6RI86 whole entry): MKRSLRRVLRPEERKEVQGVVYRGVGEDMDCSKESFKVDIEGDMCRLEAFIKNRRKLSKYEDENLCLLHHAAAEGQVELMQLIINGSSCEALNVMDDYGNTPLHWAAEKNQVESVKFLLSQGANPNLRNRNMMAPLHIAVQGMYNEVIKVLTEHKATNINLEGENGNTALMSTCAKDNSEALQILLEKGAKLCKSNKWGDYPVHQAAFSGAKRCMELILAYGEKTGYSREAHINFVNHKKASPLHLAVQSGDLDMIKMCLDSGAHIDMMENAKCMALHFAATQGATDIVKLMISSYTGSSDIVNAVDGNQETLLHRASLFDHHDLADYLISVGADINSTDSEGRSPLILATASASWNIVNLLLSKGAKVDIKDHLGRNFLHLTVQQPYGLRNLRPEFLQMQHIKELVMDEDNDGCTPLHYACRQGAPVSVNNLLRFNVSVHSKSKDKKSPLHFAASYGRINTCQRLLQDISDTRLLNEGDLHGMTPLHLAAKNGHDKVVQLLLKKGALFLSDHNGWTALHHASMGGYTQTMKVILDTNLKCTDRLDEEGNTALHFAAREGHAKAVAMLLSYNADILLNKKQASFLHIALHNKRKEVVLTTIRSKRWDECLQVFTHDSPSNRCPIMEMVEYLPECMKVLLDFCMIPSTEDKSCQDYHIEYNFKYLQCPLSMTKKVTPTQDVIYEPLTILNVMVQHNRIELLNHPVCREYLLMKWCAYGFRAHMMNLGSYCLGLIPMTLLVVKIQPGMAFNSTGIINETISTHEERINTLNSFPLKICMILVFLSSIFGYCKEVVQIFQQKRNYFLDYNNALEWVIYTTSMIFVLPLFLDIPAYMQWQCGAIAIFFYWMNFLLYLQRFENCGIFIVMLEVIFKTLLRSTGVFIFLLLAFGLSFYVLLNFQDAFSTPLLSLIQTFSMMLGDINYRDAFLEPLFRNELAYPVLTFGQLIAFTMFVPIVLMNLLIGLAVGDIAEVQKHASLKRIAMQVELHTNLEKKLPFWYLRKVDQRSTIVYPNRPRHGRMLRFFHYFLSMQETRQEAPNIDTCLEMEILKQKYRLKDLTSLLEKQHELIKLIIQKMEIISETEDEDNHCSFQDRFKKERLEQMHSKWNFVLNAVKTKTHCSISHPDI

T2 sequence (Q6RI86 whole entry): as above
Chain of Sodium channel protein type 5 subunit alpha (Q14524 whole entry): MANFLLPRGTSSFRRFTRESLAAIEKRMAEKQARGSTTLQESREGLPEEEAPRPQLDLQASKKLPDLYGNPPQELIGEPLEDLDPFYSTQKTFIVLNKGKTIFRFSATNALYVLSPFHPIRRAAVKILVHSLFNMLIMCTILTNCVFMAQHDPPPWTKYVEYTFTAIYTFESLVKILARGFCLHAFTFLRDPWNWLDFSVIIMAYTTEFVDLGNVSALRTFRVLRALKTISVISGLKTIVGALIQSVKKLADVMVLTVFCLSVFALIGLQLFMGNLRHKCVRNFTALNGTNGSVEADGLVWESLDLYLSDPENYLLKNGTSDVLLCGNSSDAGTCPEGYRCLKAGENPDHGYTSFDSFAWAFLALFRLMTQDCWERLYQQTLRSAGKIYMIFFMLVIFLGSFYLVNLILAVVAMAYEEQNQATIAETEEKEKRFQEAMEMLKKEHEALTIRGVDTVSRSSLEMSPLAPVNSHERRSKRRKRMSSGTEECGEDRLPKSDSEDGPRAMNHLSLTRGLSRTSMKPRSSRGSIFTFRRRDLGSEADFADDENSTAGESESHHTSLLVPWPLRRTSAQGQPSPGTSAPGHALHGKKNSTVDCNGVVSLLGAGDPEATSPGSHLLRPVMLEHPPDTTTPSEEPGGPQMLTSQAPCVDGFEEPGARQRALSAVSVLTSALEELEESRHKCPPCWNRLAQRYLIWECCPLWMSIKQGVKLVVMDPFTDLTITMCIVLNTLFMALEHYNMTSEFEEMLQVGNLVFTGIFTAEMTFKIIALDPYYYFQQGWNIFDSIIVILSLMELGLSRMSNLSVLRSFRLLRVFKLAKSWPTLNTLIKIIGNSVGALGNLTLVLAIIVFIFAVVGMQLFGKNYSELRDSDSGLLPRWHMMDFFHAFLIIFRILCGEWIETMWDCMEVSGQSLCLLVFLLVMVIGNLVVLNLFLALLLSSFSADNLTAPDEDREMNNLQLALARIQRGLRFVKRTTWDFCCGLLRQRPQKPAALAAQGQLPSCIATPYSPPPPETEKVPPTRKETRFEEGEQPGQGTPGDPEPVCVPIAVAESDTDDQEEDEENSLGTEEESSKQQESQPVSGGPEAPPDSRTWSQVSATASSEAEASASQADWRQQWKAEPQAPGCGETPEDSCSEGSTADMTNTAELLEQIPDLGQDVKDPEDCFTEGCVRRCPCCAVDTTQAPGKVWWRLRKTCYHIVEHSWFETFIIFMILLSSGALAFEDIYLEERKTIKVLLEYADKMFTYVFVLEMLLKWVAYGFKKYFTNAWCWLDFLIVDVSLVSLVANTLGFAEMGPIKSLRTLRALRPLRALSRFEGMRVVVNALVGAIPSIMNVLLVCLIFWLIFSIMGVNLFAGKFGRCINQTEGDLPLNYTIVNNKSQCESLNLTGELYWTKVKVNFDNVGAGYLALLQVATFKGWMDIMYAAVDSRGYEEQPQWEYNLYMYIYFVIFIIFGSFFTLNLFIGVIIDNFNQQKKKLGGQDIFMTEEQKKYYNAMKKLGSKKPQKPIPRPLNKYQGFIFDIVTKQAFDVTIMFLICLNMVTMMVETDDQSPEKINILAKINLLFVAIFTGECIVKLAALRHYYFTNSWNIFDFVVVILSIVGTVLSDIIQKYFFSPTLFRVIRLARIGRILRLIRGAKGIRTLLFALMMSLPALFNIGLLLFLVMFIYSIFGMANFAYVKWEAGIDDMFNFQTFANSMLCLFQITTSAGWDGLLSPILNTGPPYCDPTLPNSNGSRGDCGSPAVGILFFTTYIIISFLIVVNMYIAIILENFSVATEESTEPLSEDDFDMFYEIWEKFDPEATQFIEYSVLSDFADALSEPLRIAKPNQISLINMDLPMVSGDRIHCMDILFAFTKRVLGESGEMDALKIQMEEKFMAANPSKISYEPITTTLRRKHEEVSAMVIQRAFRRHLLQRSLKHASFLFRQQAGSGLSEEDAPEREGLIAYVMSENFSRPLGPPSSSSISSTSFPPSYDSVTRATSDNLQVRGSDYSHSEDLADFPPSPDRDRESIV
T1 sequence (O75762 whole entry): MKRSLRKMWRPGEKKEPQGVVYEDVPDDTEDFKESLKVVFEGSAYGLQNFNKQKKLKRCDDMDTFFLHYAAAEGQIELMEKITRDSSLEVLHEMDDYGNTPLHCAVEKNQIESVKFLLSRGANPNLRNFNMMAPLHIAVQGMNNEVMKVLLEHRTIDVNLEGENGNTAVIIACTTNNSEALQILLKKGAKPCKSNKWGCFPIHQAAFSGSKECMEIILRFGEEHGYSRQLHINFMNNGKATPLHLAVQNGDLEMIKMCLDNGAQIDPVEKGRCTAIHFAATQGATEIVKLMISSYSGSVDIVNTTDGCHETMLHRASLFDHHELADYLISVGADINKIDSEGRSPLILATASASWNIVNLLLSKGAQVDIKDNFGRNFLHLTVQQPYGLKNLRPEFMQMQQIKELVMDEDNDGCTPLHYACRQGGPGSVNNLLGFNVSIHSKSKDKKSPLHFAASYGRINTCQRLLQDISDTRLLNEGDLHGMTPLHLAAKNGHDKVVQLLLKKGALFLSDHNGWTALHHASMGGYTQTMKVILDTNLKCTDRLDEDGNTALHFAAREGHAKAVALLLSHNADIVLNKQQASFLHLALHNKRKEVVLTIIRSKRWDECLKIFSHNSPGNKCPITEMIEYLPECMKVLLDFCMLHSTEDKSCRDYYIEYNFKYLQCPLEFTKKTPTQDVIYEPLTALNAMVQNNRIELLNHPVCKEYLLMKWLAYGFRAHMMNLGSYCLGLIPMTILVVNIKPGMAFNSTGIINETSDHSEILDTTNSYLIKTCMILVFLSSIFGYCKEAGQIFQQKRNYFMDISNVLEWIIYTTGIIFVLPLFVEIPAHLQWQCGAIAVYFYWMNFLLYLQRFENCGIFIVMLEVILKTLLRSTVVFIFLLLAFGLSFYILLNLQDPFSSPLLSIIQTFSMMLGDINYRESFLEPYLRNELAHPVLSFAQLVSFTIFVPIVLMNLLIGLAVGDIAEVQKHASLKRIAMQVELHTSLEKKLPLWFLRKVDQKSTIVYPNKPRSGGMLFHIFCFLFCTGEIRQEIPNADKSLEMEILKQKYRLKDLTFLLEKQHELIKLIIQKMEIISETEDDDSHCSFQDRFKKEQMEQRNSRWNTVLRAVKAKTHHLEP
Chain of Transient receptor potential cation channel subfamily V member 1 (Q8NER1 whole entry): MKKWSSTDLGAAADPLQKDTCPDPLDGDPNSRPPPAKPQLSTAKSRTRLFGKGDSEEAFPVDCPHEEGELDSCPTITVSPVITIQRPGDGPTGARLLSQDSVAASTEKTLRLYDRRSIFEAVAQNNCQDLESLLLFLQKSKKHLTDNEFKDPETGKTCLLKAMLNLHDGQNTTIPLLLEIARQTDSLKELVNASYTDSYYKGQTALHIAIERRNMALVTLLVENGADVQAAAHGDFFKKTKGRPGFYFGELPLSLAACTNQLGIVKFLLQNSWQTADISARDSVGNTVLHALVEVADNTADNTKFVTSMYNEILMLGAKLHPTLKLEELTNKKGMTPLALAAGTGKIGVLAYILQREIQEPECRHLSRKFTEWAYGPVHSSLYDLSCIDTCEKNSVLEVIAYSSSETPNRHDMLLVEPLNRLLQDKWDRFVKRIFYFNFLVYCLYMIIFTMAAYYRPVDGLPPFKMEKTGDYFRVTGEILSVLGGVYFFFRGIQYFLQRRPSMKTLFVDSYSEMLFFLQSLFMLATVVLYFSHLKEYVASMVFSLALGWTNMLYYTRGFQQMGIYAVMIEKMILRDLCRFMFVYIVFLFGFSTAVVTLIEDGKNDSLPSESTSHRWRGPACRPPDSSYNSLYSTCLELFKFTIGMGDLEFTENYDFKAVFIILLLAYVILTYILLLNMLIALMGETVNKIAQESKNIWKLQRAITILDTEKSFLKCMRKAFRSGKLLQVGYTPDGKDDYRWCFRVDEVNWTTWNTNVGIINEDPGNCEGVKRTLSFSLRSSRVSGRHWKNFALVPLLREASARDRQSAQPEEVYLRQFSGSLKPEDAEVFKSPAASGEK

Compound: Fc1ccc(-c2n[nH]c3cc(C(F)(F)F)cnc23)cc1F
IC50 [1]: 450 nM
IC50 [2]: 255 nM

Compound: N#Cc1ccc(-c2n[nH]c3cc(OC(F)(F)F)ccc23)cn1
IC50 [1]: 1180 nM
IC50 [2]: 271 nM

Compound: Cn1nc(Nc2ccc(Cl)nc2)c2ccc(C(F)(F)F)cc21
IC50 [1]: > 10000 nM

Compound: N#Cc1ccc(-c2n[nH]c3cc(OC(F)(F)F)ccc23)s1
IC50 [1]: 74 nM
IC50 [2]: 80 nM

Compound: Fc1ccc(Nc2n[nH]c3cc(OC(F)(F)F)cnc23)cc1F
IC50 [1]: 20 nM
IC50 [18]: > 30000 nM
IC50 [2]: 11 nM
IC50 [19]: 132 nM
IC50 [20]: 16000 nM
microsomal CLint [5]: 73 µL/min/mg
microsomal CLint [6]: 99 µL/min/mg
Papp B→A (MDR1 [7]): 7 ×10⁻⁶ cm/s
Papp A→B (MDR1 [8]): 2 ×10⁻⁶ cm/s
solubility kinetic [9]: 1.6 µg/mL (≈ 4.85 µM)
IC50 [10]: 330 nM
IC50 [11]: 18200 nM
IC50 [12]: 8700 nM
IC50 [13]: > 30000 nM
IC50 [14]: 11 nM
Activity (Rattus norvegicus [21]): Active
Papp [22]: 0.00333 ×10⁻⁶ cm/s
Drug uptake [23]: 304 µg/g
Drug uptake [24]: 20 µg/g
Drug uptake(free) [25]: 7 to 59 nM

Compound: Fc1ccc(Nc2n[nH]c3cc(Cl)ccc23)cc1F
IC50 [1]: 111 nM
IC50 [2]: 49 nM

Compound: Fc1ccc(Nc2n[nH]c3cc(C(F)(F)F)ccc23)cc1F
IC50 [1]: 53 nM
IC50 [2]: 9 nM

Compound: FC(F)(F)c1ccc2c(Nc3ccc(Cl)cc3)n[nH]c2c1
IC50 [1]: 42 nM
IC50 [2]: 9 nM

Compound: Fc1ccc(Nc2n[nH]c3cc(-c4ccc(F)c(F)c4)ccc23)cc1F
IC50 [1]: 3700 nM

Compound: Fc1ccc2[nH]c(-c3n[nH]c4cc(OC(F)(F)F)ccc34)cc2c1
IC50 [1]: 748 nM
IC50 [2]: 116 nM

Compound: CN(c1ccc(Cl)nc1)c1n[nH]c2cc(C(F)(F)F)ccc12
IC50 [1]: > 10000 nM

Continued, in another order:

IC50 [1]: 1200 nM
Compound: Fc1ccc(Nc2n[nH]c3cc(-c4ccccc4OC(F)(F)F)ccc23)cc1F

IC50 [1]: > 10000 nM
Compound: CN(c1ccc(Cl)nc1)c1nn(C)c2cc(C(F)(F)F)ccc12

IC50 [1]: 4630 nM
IC50 [2]: 1850 nM
Compound: Fc1ccc(-c2n[nH]c3cc(NC4CCN(CC5CC5)CC4)cnc23)cc1

IC50 [1]: 38 nM
IC50 [2]: 23 nM
Compound: Fc1ccc(Nc2n[nH]c3cc(C(F)(F)F)cnc23)cc1F

EC50 [3]: > 30000 nM
IC50 [4]: > 3000 nM
IC50 [1]: 686 nM
IC50 [2]: 246 nM
microsomal CLint [5]: < 8 µL/min/mg
microsomal CLint [6]: 58 µL/min/mg
Papp B→A (MDR1 [7]): 8 ×10⁻⁶ cm/s
Papp A→B (MDR1 [8]): 4 ×10⁻⁶ cm/s
solubility kinetic [9]: 4.8 µg/mL (≈ 15.8 µM)
IC50 [10]: > 10000 nM
IC50 [12]: 17700 nM
IC50 [13]: > 30000 nM
IC50 [14]: 195 nM
concentration (Blood): 11 to 52 nM
Papp (MDCKII-LE): < 0.1 ×10⁻⁶ cm/s
Compound: N#Cc1ccc(-c2n[nH]c3cc(OC(F)(F)F)ccc23)cc1
IC50 [11]: 17300 nM
Activity (Rattus norvegicus [15]): Dose-dependent effect
minimal effective dose (Rattus norvegicus [15]; read-out: MED): 100 mg/kg
Activity (Rattus norvegicus [16]): Active
IC50 [17]: > 30000 nM

IC50 [1]: 2540 nM
IC50 [2]: 813 nM
Compound: Fc1ccc(Nc2n[nH]c3cc(OC(F)(F)F)cnc23)nc1

IC50 [1]: > 10000 nM
Compound: FC(F)(F)c1ccc2c(Nc3ccc(C(F)(F)F)nc3)n[nH]c2c1

IC50 [1]: 91 nM
IC50 [2]: 8 nM
Compound: Fc1ccc2[nH]c(-c3n[nH]c4cc(OC(F)(F)F)cnc34)cc2c1

IC50 [1]: 134 nM
IC50 [2]: 128 nM
Compound: Fc1ccc(-c2n[nH]c3cc(OC(F)(F)F)cnc23)cc1F

IC50 [1]: 2670 nM
IC50 [2]: 453 nM
Compound: COCCNC(=O)c1ccc2c(-c3ccc(C#N)cc3)n[nH]c2c1

IC50 [1]: 11700 nM
Compound: Clc1ccc(Nc2n[nH]c3ccccc23)cc1

IC50 [1]: 131 nM
IC50 [2]: < 100 nM
inhibition [26]: 96%
Compound: Fc1ccc(Nc2n[nH]c3cc(OC(F)(F)F)ccc23)cc1F

EC50 [3]: 37 nM
IC50 [4]: 2600 nM
IC50 [1]: 550 nM
IC50 [10]: 2500 nM
IC50 [13]: > 30000 nM
Compound: FC(F)(F)c1ccc2c(Nc3ccc(Cl)nc3)n[nH]c2c1
IC50 [11]: 8520 nM
IC50 [17]: > 100000 nM

IC50 [1]: 2100 nM
IC50 [2]: 329 nM
Compound: Fc1ccc(-c2n[nH]c3cc(C(F)(F)F)ccc23)cc1F

IC50 [1]: 257 nM
IC50 [2]: 216 nM
Compound: Fc1ccc(-c2n[nH]c3cc(OC(F)(F)F)cnc23)cc1

IC50 [1]: 645 nM
Compound: Fc1ccc(Nc2n[nH]c3cc(C(F)(F)F)ncc23)cc1F

— ChEMBL document CHEMBL4033760, “Discovery of a Series of Indazole TRPA1 Antagonists” (ACS Med Chem Lett, 2017)
